From ChEMBL document CHEMBL3580633, “Benzoxaborole antimalarial agents. Part 4. Discovery of potent 6-(2-(alkoxycarbonyl)pyrazinyl-5-oxy)-1,3-dihydro-1-hydroxy-2,1-benzoxaboroles” (J Med Chem, 2015)

Columns and labels:
[1] = system: Plasmodium falciparum; test: Antimalarial activity against chloroquine-resistant Plasmodium falciparum W2 cultured in human erythrocytes assessed as inhibition of parasite growth at 5 uM incubated for 48 hrs by YOYO-1 staining based flow cytometry; format: functional; conditions: W2, 48 h
Procedure, shortened: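 W2 P. falciparum grown in human erythrocytes in RPMI-1640 with 10% human serum or 0.5% Albumax, under 3% O2/5% CO2/92% N2. Sorbitol-synchronised rings at 2% hematocrit, 1% parasitemia, exposed to one concentration for 48 h. Cells fixed in 2% formaldehyde, stained with YOYO-1, and parasites per erythrocyte counted by flow cytometry. Value given as percent inhibition versus untreated control.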

[2] = system: Plasmodium falciparum; test: Antimalarial activity against chloroquine-sensitive Plasmodium falciparum 3D7 cultured in human erythrocytes incubated for 48 hrs by [3H]-hypoxanthine incorporation assay; format: functional, organism-based
Procedure, shortened: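 3D7 parasites in human erythrocytes, RPMI-1640 with 0.5% Albumax II, […], 37 °C, 5% O2/5% CO2. Asynchronous cultures (0.5% parasitemia, 2% hematocrit) given 3-fold serial dilutions for 24 h. [3H]hypoxanthine then added for a further 24 h, and incorporation counted by scintillation. Normalised to drug-free infected cells. IC50 from at least three independent experiments.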

[3] = system: Plasmodium falciparum; test: Antimalarial activity against chloroquine-resistant Plasmodium falciparum W2 cultured in human erythrocytes assessed as inhibition of parasite growth incubated for 48 hrs by YOYO-1 staining based flow cytometry; format: functional, organism-based; conditions: W2, 48 h
[4] = system: Jurkat; test: Cytotoxicity against human Jurkat cells incubated for 72 hrs by MTT assay; format: cell-based
[5] = system: Plasmodium berghei; test: Antiplasmodial activity against Plasmodium berghei infected in Swiss Webster mouse assessed as mouse survival at 30 mg/kg, po dosed once daily for 4 consecutive days beginning 1 hr after initial infection and measured on day 5 post infection by Giemsa staining method; format: functional
Procedure, shortened: (§1)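 Female Swiss Webster mice (about 20 g) were infected ip with 6 × 10^6 P. berghei-infected erythrocytes from a donor mouse. They were dosed by oral gavage once daily for 4 days, starting 1 h post-infection, in PEG 300/propylene glycol/water (55/25/20 by weight). Parasitemia was read daily on Giemsa smears from day 4, and mice were euthanized above 50% parasitemia. Percent survival was tracked to 21 days.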

[6] = system: Plasmodium berghei; test: Antiplasmodial activity against Plasmodium berghei infected in Swiss Webster mouse assessed as mouse survival at 30 mg/kg, po dosed once daily for 4 consecutive days beginning 1 hr after initial infection and measured on day 9 post infection by Giemsa staining method; format: functional; procedure, shortened: as §1
[7] = system: Plasmodium berghei; test: Antiplasmodial activity against Plasmodium berghei infected in Swiss Webster mouse assessed as mouse survival at 30 mg/kg, po dosed once daily for 4 consecutive days beginning 1 hr after initial infection and measured on day 13 post infection by Giemsa staining method; format: functional; procedure, shortened: as §1
[8] = system: Plasmodium berghei; test: Antiplasmodial activity against Plasmodium berghei infected in Swiss Webster mouse assessed as mouse survival at 30 mg/kg, po dosed once daily for 4 consecutive days beginning 1 hr after initial infection and measured on day 12 post infection by Giemsa staining method; format: functional; procedure, shortened: as §1
[9] = system: Plasmodium berghei; test: Antiplasmodial activity against Plasmodium berghei infected in Swiss Webster mouse assessed as mouse survival at 30 mg/kg, po dosed once daily for 4 consecutive days beginning 1 hr after initial infection and measured on day 7 post infection by Giemsa staining method; format: functional; procedure, shortened: as §1
[10] = system: Plasmodium berghei; test: Antiplasmodial activity against Plasmodium berghei infected in Swiss Webster mouse assessed as mouse survival at 30 mg/kg, po dosed once daily for 4 consecutive days beginning 1 hr after initial infection and measured on day 11 post infection by Giemsa staining method; format: functional; procedure, shortened: as §1
[11] = system: Plasmodium berghei; test: Antiplasmodial activity against Plasmodium berghei infected in Swiss Webster mouse assessed as mouse survival at 30 mg/kg, po dosed once daily for 4 consecutive days beginning 1 hr after initial infection and measured on day 16 to 19 post infection by Giemsa staining method; format: functional; procedure, shortened: as §1
[12] = system: Plasmodium berghei; test: Antiplasmodial activity against Plasmodium berghei infected in Swiss Webster mouse assessed as mouse survival at 30 mg/kg, po dosed once daily for 4 consecutive days beginning 1 hr after initial infection and measured on day 10 post infection by Giemsa staining method; format: functional
Procedure, shortened: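 Female Swiss Webster mice (about 20 g) infected ip with 6 × 10^6 P. berghei-infected erythrocytes. Oral gavage once daily for 4 days, starting 1 h after infection. Vehicle PEG300/propylene glycol/water (55/25/20 by weight). Giemsa-smear parasitemia counted daily from day 4. Mice euthanised above 50% parasitemia. Survival followed to day 21, 5 mice per dose, chloroquine 30 mg/kg as reference.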

[13] = system: Plasmodium berghei; test: Antiplasmodial activity against Plasmodium berghei infected in Swiss Webster mouse assessed as mouse survival at 30 mg/kg, po dosed once daily for 4 consecutive days beginning 1 hr after initial infection and measured on day 8 post infection by Giemsa staining method; format: functional; procedure, shortened: as §1
[14] = system: Plasmodium berghei; test: Antiplasmodial activity against Plasmodium berghei infected in Swiss Webster mouse assessed as mouse survival at 30 mg/kg, po dosed once daily for 4 consecutive days beginning 1 hr after initial infection and measured on day 20 post infection by Giemsa staining method; format: functional; procedure, shortened: as §1
[15] = system: Plasmodium berghei; test: Antiplasmodial activity against Plasmodium berghei infected in Swiss Webster mouse assessed as mouse survival at 30 mg/kg, po dosed once daily for 4 consecutive days beginning 1 hr after initial infection and measured on day 4 post infection by Giemsa staining method; format: functional; procedure, shortened: as §1
[16] = system: Plasmodium berghei; test: Antiplasmodial activity against Plasmodium berghei infected in Swiss Webster mouse assessed as mouse survival at 30 mg/kg, po dosed once daily for 4 consecutive days beginning 1 hr after initial infection and measured on day 15 post infection by Giemsa staining method; format: functional; procedure, shortened: as §1
[17] = system: Plasmodium berghei; test: Antiplasmodial activity against Plasmodium berghei infected in Swiss Webster mouse assessed as mouse survival at 30 mg/kg, po dosed once daily for 4 consecutive days beginning 1 hr after initial infection and measured on day 18 post infection by Giemsa staining method; format: functional; procedure, shortened: as §1
[18] = system: Plasmodium berghei; test: Antiplasmodial activity against Plasmodium berghei infected in Swiss Webster mouse assessed as mouse survival at 30 mg/kg, po dosed once daily for 4 consecutive days beginning 1 hr after initial infection and measured on day 6 post infection by Giemsa staining method; format: functional; procedure, shortened: as §1
[19] = system: Plasmodium berghei; test: Antiplasmodial activity against Plasmodium berghei infected in Swiss Webster mouse assessed as mouse survival at 30 mg/kg, po dosed once daily for 4 consecutive days beginning 1 hr after initial infection and measured on day 14 post infection by Giemsa staining method; format: functional; procedure, shortened: as §1

Row | Compound | IC50 [2] [nM] | IC50 [3] [nM] | other results
1 | CCOC(=O)c1ccc(Oc2ccc3c(c2)B(O)OC3)cc1 |  |  | inhibition at 5 µM [1]: 0%
2 | CCOC(=O)c1ccc(Oc2ccc3c(c2)B(O)OC3)nc1 |  |  | inhibition at 5 µM [1]: 0%
3 | COC(=O)c1ccc(Oc2ccc3c(c2)B(O)OC3)cn1 | 120 | 23 | IC50 [4]: > 100 µM
4 | COC(=O)c1cnc(Oc2ccc3c(c2)B(O)OC3)nc1 |  |  | inhibition at 5 µM [1]: 80%
5 | COC(=O)c1ccc(Oc2ccc3c(c2)B(O)OC3)nn1 | 100 | 82 | 
6 | OB1OCc2ccc(Oc3cnccn3)cc21 | > 5000 | 9380 | 
7 | N#Cc1cnc(Oc2ccc3c(c2)B(O)OC3)cn1 | 3250 | 470 | 
8 | OCc1cnc(Oc2ccc3c(c2)B(O)OC3)cn1 | 2240 | 440 | 
9 | NCc1cnc(Oc2ccc3c(c2)B(O)OC3)cn1 | 470 | 110 | 
10 | CN(C)Cc1cnc(Oc2ccc3c(c2)B(O)OC3)cn1 | > 5000 | > 10000 | 
11 | CNC(=O)c1cnc(Oc2ccc3c(c2)B(O)OC3)cn1 | 320 | 240 | 
12 | CCNC(=O)c1cnc(Oc2ccc3c(c2)B(O)OC3)cn1 | 870 | 120 | IC50 [4]: 79.9 µM
13 | CN(C)C(=O)c1cnc(Oc2ccc3c(c2)B(O)OC3)cn1 | 960 | 150 | IC50 [4]: > 100 µM
14 | O=C(NCCO)c1cnc(Oc2ccc3c(c2)B(O)OC3)cn1 | 5900 | > 10000 | 
15 | CN(C)CCNC(=O)c1cnc(Oc2ccc3c(c2)B(O)OC3)cn1 | > 5000 | 6660 | 
16 | CC(C)S(=O)(=O)NC(=O)c1cnc(Oc2ccc3c(c2)B(O)OC3)cn1 | 130 | 190 | 
17 | O/N=C/c1cnc(Oc2ccc3c(c2)B(O)OC3)cn1 | 3000 | 1770 | 

Row | Compound | IC50 [2] [nM] | IC50 [3] [nM] | other results
18 | N/C(=N\O)c1cnc(Oc2ccc3c(c2)B(O)OC3)cn1 | > 5000 | > 10000 | 
19 | CC1(C)COC(c2cnc(Oc3ccc4c(c3)B(O)OC4)cn2)=N1 | 1460 | 800 | 
20 | Cc1nnc(-c2cnc(Oc3ccc4c(c3)B(O)OC4)cn2)o1 | > 5000 | > 10000 | 
21 | OB1OCc2ccc(Oc3cnc(-c4nnn[nH]4)cn3)cc21 | > 5000 | > 10000 | 
22 | CCOC(=O)c1cnc(Oc2ccc3c(c2)B(O)OC3)cn1 | 4.4 | 0.5 | IC50 [4]: 16.8 µM
23 | CC(C)OC(=O)c1cnc(Oc2ccc3c(c2)B(O)OC3)cn1 | 1.4 | 1.2 | IC50 [4]: > 100 µM
24 | CC(C)COC(=O)c1cnc(Oc2ccc3c(c2)B(O)OC3)cn1 | 2.5 | 0.5 | IC50 [4]: 17.6 µM
25 | CCCCOC(=O)c1cnc(Oc2ccc3c(c2)B(O)OC3)cn1 | 0.7 | 0.2 | IC50 [4]: > 100 µM
26 | CC(C)(C)OC(=O)c1cnc(Oc2ccc3c(c2)B(O)OC3)cn1 | 22 | 19 | IC50 [4]: > 100 µM
27 | CC(C)CCOC(=O)c1cnc(Oc2ccc3c(c2)B(O)OC3)cn1 | 2 | 0.4 | 
28 | O=C(OC1CCCCC1)c1cnc(Oc2ccc3c(c2)B(O)OC3)cn1 | 2.9 | 0.7 | IC50 [4]: 52.4 µM
29 | CC(C)(C)COC(=O)c1cnc(Oc2ccc3c(c2)B(O)OC3)cn1 | 8.9 | 6.6 | 
30 | CC(C)(N)COC(=O)c1cnc(Oc2ccc3c(c2)B(O)OC3)cn1 | 250 | 190 | 
31 | C[C@@H]1CC[C@H]2[C@@H](C)C(=O)O[C@@H]3O[C@@]4(C)CC[C@@H]1[C@]32OO4 [ARTEMISININ] |  | 6 | 
32 | O=C1C(O)=C([C@H]2CC[C@H](c3ccc(Cl)cc3)CC2)C(=O)c2ccccc21 [ATOVAQUONE] | 1 |  | 
33 | CCN(CC)CCCC(C)Nc1ccnc2cc(Cl)ccc12 (stereo not drawn) [CHLOROQUINE] |  |  | survival at 30 mg/kg [5]: 100%; survival at 30 mg/kg [6]: 100%; survival at 30 mg/kg [7]: 100%; survival at 30 mg/kg [8]: 100%; survival at 30 mg/kg [9]: 100%; survival at 30 mg/kg [10]: 100%; survival at 30 mg/kg [11]: 100%; survival at 30 mg/kg [12]: 100%; survival at 30 mg/kg [13]: 100%; survival at 30 mg/kg [14]: 20%; survival at 30 mg/kg [15]: 100%; survival at 30 mg/kg [16]: 100%; survival at 30 mg/kg [17]: 100%; survival at 30 mg/kg [18]: 100%; survival at 30 mg/kg [19]: 100%
